Experimental data: ChEMBL document CHEMBL1649483, “Molecular analysis of the gyrA and gyrB quinolone resistance-determining regions of fluoroquinolone-resistant Clostridium difficile mutants selected in vitro” (2009)

Assays:
Type in all cases: functional
Clostridioides difficile [1] = experiment: Antimicrobial activity against Clostridium difficile C253h harboring GyrA Ala118Ser mutant gene selected after 8 ug/ml of moxifloxacin by Etest method
Clostridioides difficile [2] = experiment: Antimicrobial activity against Clostridium difficile BI2B selected after 4 ug/ml of levofloxacin by Etest method
In short: (§1)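 Stable in vitro-selected mutant tested for gatifloxacin susceptibility by Etest, per the manufacturer's instructions, with an 8 μg/ml breakpoint. For selection, the parent was grown in antibiotic-free brain heart infusion (BHI) for 24 h at 35°C under anaerobic conditions. […] Later steps used double the MIC. Stability was confirmed by three subcultures.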

Clostridioides difficile [3] = experiment: Antimicrobial activity against Clostridium difficile A422B selected after 4 ug/ml of levofloxacin by Etest method; in short: as §1
Clostridioides difficile [4] = experiment: Antimicrobial activity against Clostridium difficile 630B selected after 4 ug/ml of levofloxacin by Etest method; in short: as §1
Clostridioides difficile [5] = experiment: Antimicrobial activity against Clostridium difficile CD5C harboring GyrB Ser416Ala mutant gene selected after 4 ug/ml of levofloxacin by Etest method
Clostridioides difficile [6] = experiment: Antimicrobial activity against Clostridium difficile CD5i harboring GyrA Ala118Ser, Thr82Ala and GyrB Ser416Ala mutant genes selected after 8 ug/ml of moxifloxacin by Etest method
Clostridioides difficile [7] = experiment: Antimicrobial activity against Clostridium difficile CD5b harboring GyrB Ser416Ala mutant gene selected after 2 ug/ml of moxifloxacin by Etest method
Clostridioides difficile [8] = experiment: Antimicrobial activity against Clostridium difficile A422G harboring GyrA Thr82Ile and GyrB Leu451Phe mutant genes selected after 8 ug/ml of levofloxacin by Etest method; in short: as §1
Clostridioides difficile [9] = experiment: Antimicrobial activity against Clostridium difficile A422i harboring GyrA Asp81Asn mutant gene selected after 8 ug/ml of moxifloxacin by Etest method; in short: as §1
Clostridioides difficile [10] = experiment: Antimicrobial activity against Clostridium difficile BI2F harboring GyrB Glu466Lys mutant gene selected after 8 ug/ml of levofloxacin by Etest method; in short: as §1
Clostridioides difficile [11] = experiment: Antimicrobial activity against Clostridium difficile BI2f harboring GyrB Arg447Lys and Asp426Asn mutant gene selected after 32 ug/ml of moxifloxacin by Etest method; in short: as §1
Clostridioides difficile [12] = experiment: Antimicrobial activity against Clostridium difficile 630f selected after 4 ug/ml of moxifloxacin by Etest method; in short: as §1
Clostridioides difficile [13] = experiment: Antimicrobial activity against Clostridium difficile C253d selected after 4 ug/ml of moxifloxacin by Etest method
Clostridioides difficile [14] = experiment: Antimicrobial activity against Clostridium difficile A422f selected after 4 ug/ml of moxifloxacin by Etest method; in short: as §1
Clostridioides difficile [15] = experiment: Antimicrobial activity against Clostridium difficile A422d selected after 4 ug/ml of moxifloxacin by Etest method; in short: as §1
Clostridioides difficile [16] = experiment: Antimicrobial activity against Clostridium difficile BI2D harboring GyrB Glu466Lys mutant gene selected after 8 ug/ml of levofloxacin by Etest method; in short: as §1
Clostridioides difficile [17] = experiment: Antimicrobial activity against Clostridium difficile A422g harboring GyrA Asp81Asn mutant gene selected after 8 ug/ml of moxifloxacin by Etest method; in short: as §1
Clostridioides difficile [18] = experiment: Antimicrobial activity against Clostridium difficile A422a selected after 2 ug/ml of moxifloxacin by Etest method; in short: as §1
Clostridioides difficile [19] = experiment: Antimicrobial activity against Clostridium difficile CD5c harboring GyrB Ser416Ala mutant gene selected after 2 ug/ml of moxifloxacin by Etest method
Clostridioides difficile [20] = experiment: Antimicrobial activity against Clostridium difficile 630b selected after 2 ug/ml of moxifloxacin by Etest method; in short: as §1
Clostridioides difficile [21] = experiment: Antimicrobial activity against Clostridium difficile CD5d harboring GyrB Ser416Ala mutant gene selected after 4 ug/ml of moxifloxacin by Etest method
Clostridioides difficile [22] = experiment: Antimicrobial activity against Clostridium difficile 630B selected after 4 ug/ml of levofloxacin by agar dilution method
Clostridioides difficile [23] = experiment: Antimicrobial activity against Clostridium difficile C253D selected after 8 ug/ml of levofloxacin by agar dilution method
Clostridioides difficile [24] = experiment: Antimicrobial activity against Clostridium difficile BI2F harboring GyrB Glu466Lys mutant gene selected after 8 ug/ml of levofloxacin by agar dilution method
Clostridioides difficile [25] = experiment: Antimicrobial activity against Clostridium difficile 630e selected after 4 ug/ml of moxifloxacin by agar dilution method
Clostridioides difficile [26] = experiment: Antimicrobial activity against Clostridium difficile BI2a harboring GyrB Arg447Lys mutant gene selected after 2 ug/ml of moxifloxacin by agar dilution method
Clostridioides difficile [27] = experiment: Antimicrobial activity against Clostridium difficile A422D harboring GyrB Leu451Phe mutant gene selected after 8 ug/ml of levofloxacin by agar dilution method
Clostridioides difficile [28] = experiment: Antimicrobial activity against Clostridium difficile 630g harboring GyrB […] mutant gene selected after 8 ug/ml of moxifloxacin by agar dilution method
Clostridioides difficile [29] = experiment: Antimicrobial activity against Clostridium difficile A422g harboring GyrA Asp81Asn mutant gene selected after 8 ug/ml of moxifloxacin by agar dilution method
Clostridioides difficile [30] = experiment: Antimicrobial activity against Clostridium difficile C253B selected after 4 ug/ml of levofloxacin by agar dilution method
Clostridioides difficile [31] = experiment: Antimicrobial activity against Clostridium difficile A422e selected after 4 ug/ml of moxifloxacin by agar dilution method
Clostridioides difficile [32] = experiment: Antimicrobial activity against Clostridium difficile A422c selected after 2 ug/ml of moxifloxacin by agar dilution method
Clostridioides difficile [33] = experiment: Antimicrobial activity against Clostridium difficile C253i harboring GyrA Ala118Ser mutant gene selected after 8 ug/ml of moxifloxacin by agar dilution method
Clostridioides difficile [34] = experiment: Antimicrobial activity against Clostridium difficile CD5A harboring GyrB Ser416Ala mutant gene selected after 4 ug/ml of levofloxacin by agar dilution method
Clostridioides difficile [35] = experiment: Antimicrobial activity against Clostridium difficile C253C selected after 4 ug/ml of levofloxacin by agar dilution method
Clostridioides difficile [36] = experiment: Antimicrobial activity against Clostridium difficile C253e selected after 4 ug/ml of moxifloxacin by agar dilution method
Clostridioides difficile [37] = experiment: Antimicrobial activity against Clostridium difficile BI2e harboring GyrB Arg447Lys and Asp426Asn mutant gene selected after 32 ug/ml of moxifloxacin by agar dilution method
Clostridioides difficile [38] = experiment: Antimicrobial activity against Clostridium difficile CD5e harboring GyrB Ser416Ala mutant gene selected after 4 ug/ml of moxifloxacin by agar dilution method
Clostridioides difficile [39] = experiment: Antimicrobial activity against Clostridium difficile CD5E harboring GyrB Ser416Ala mutant gene selected after 8 ug/ml of levofloxacin by agar dilution method
Clostridioides difficile [40] = experiment: Antimicrobial activity against Clostridium difficile C253F selected after 8 ug/ml of levofloxacin by agar dilution method
Clostridioides difficile [41] = experiment: Antimicrobial activity against Clostridium difficile C253c selected after 2 ug/ml of moxifloxacin by agar dilution method

COc1c(N2CCNC(C)C2)c(F)cc2c(=O)c(C(=O)O)cn(C3CC3)c12 (stereo unspecified) [GATIFLOXACIN]
MIC (Clostridioides difficile [1]): 8 µg/mL
MIC (Clostridioides difficile [2]): 2 µg/mL
MIC (Clostridioides difficile [3]): 1 µg/mL
MIC (Clostridioides difficile [4]): 0.75 µg/mL
MIC (Clostridioides difficile [5]): 0.5 µg/mL
MIC (Clostridioides difficile [6]): 16 µg/mL
MIC (Clostridioides difficile [7]): 0.75 µg/mL
MIC (Clostridioides difficile [8]): ≥ 32 µg/mL
MIC (Clostridioides difficile [9]): ≥ 32 µg/mL
MIC (Clostridioides difficile [10]): ≥ 32 µg/mL
MIC (Clostridioides difficile [11]): 6 µg/mL
MIC (Clostridioides difficile [12]): 2 µg/mL
MIC (Clostridioides difficile [13]): 1 µg/mL
MIC (Clostridioides difficile [14]): 1.5 µg/mL
MIC (Clostridioides difficile [15]): 1.5 µg/mL
MIC (Clostridioides difficile [16]): ≥ 32 µg/mL
MIC (Clostridioides difficile [17]): ≥ 32 µg/mL
MIC (Clostridioides difficile [18]): 1.5 µg/mL
MIC (Clostridioides difficile [19]): 0.75 µg/mL
MIC (Clostridioides difficile [20]): 0.75 µg/mL
MIC (Clostridioides difficile [21]): 0.75 µg/mL

C[C@H]1COc2c(N3CCN(C)CC3)c(F)cc3c(=O)c(C(=O)O)cn1c23.C[C@H]1COc2c(N3CCN(C)CC3)c(F)cc3c(=O)c(C(=O)O)cn1c23.O [LEVOFLOXACIN]
MIC (Clostridioides difficile [22]): 1 µg/mL
MIC (Clostridioides difficile [23]): 2 µg/mL
MIC (Clostridioides difficile [24]): 16 µg/mL
MIC (Clostridioides difficile [25]): 4 µg/mL
MIC (Clostridioides difficile [26]): 8 µg/mL
MIC (Clostridioides difficile [27]): 2 µg/mL
MIC (Clostridioides difficile [28]): 64 µg/mL
MIC (Clostridioides difficile [29]): 64 µg/mL
MIC (Clostridioides difficile [30]): 1 µg/mL
MIC (Clostridioides difficile [31]): 4 µg/mL
MIC (Clostridioides difficile [32]): 4 µg/mL
MIC (Clostridioides difficile [33]): 64 µg/mL
MIC (Clostridioides difficile [34]): 1 µg/mL
MIC (Clostridioides difficile [35]): 1 µg/mL
MIC (Clostridioides difficile [36]): 4 µg/mL
MIC (Clostridioides difficile [37]): 64 µg/mL
MIC (Clostridioides difficile [38]): 2 µg/mL
MIC (Clostridioides difficile [39]): 2 µg/mL
MIC (Clostridioides difficile [40]): 2 µg/mL
MIC (Clostridioides difficile [41]): 4 µg/mL
